Source: ChEMBL document CHEMBL1649231, “In vitro activities of panduratin A against clinical Staphylococcus strains” (2009)
Values after ≈ are worked out from the molar mass of the structure shown.

How the values were obtained:
Format in all cases: functional
[1] = system: Staphylococcus haemolyticus; assay: Antimicrobial activity against methicillin-susceptible coagulase-negative Staphylococcus haemolyticus assessed as susceptible isolates after 24 hrs by broth microdilution method
[2] = system: Staphylococcus aureus; assay: Antimicrobial activity against methicillin-susceptible Staphylococcus aureus assessed as resistant isolates after 24 hrs by broth microdilution method
[3] = system: Mammaliicoccus sciuri; assay: Antimicrobial activity against methicillin-resistant coagulase-negative Staphylococcus sciuri assessed as resistant isolates after 24 hrs by broth microdilution method
[4] = system: Staphylococcus epidermidis; assay: Antimicrobial activity against methicillin-resistant coagulase-negative Staphylococcus epidermidis assessed as resistant isolates after 24 hrs by broth microdilution method
[5] = system: Staphylococcus epidermidis; assay: Antimicrobial activity against methicillin-resistant coagulase-negative Staphylococcus epidermidis after 24 hrs by broth microdilution method
Procedure, shortened: (§1)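 Clinical isolates came from blood, body fluids, genital secretions, pus or sputum, identified conventionally or by Vitek. MICs were run by CLSI M7-A6 broth microdilution in Mueller-Hinton broth with 5 × 10^5 CFU/ml inoculum. Agents were twofold serially diluted, starting from 10% DMSO. Drug-free and uninoculated controls were included. Plates were incubated aerobically at 37°C for 24 h; MIC is the lowest concentration giving no visible growth.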

[6] = system: Staphylococcus simulans; assay: Bactericidal activity against methicillin-resistant coagulase-negative Staphylococcus simulans after 24 hrs by plate counting method
Procedure, shortened: (§2)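 Clinical staphylococcal isolates from patient body fluids, blood, genital secretions, pus or sputum; species by conventional methods or Vitek. Twofold dilutions in Mueller-Hinton broth, inoculum 5 × 10^5 CFU/ml, 37°C aerobic 24 h (CLSI M7-A6 microdilution). About 100 μl from each well without visible growth spread on MHA; 37°C 24 h. MBC = lowest concentration giving no growth on agar.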

[7] = system: Mammaliicoccus sciuri; assay: Antimicrobial activity against methicillin-resistant coagulase-negative Staphylococcus sciuri after 24 hrs by broth microdilution method; procedure, shortened: as §1
[8] = system: Staphylococcus aureus; assay: Antimicrobial activity against methicillin-susceptible Staphylococcus aureus after 24 hrs by broth microdilution method; procedure, shortened: as §1
[9] = system: Staphylococcus simulans; assay: Antimicrobial activity against methicillin-susceptible coagulase-negative Staphylococcus simulans assessed as susceptible isolates after 24 hrs by broth microdilution method
Procedure, shortened: (§3)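 Clinical isolates from blood, body fluids, pus, sputum or genital secretions, identified conventionally or by Vitek, were tested alongside ATCC 29213 and ATCC 12228 controls. CLSI M7-A6 broth microdilution in Mueller-Hinton broth used twofold dilutions from a 10% DMSO solution and 5 × 10^5 CFU/ml inoculum. Drug-free and uninoculated wells served as controls; incubation was aerobic at 37°C for 24 h. MIC was the lowest concentration with no visible growth.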

[10] = system: Staphylococcus hominis; assay: Antimicrobial activity against methicillin-resistant coagulase-negative Staphylococcus hominis assessed as resistant isolates after 24 hrs by broth microdilution method
[11] = system: Staphylococcus simulans; assay: Antimicrobial activity against methicillin-resistant coagulase-negative Staphylococcus simulans assessed as resistant isolates after 24 hrs by broth microdilution method
[12] = system: Staphylococcus epidermidis; assay: Antimicrobial activity against methicillin-susceptible coagulase-negative Staphylococcus epidermidis after 24 hrs by broth microdilution method; procedure, shortened: as §1
[13] = system: Staphylococcus haemolyticus; assay: Antimicrobial activity against methicillin-resistant coagulase-negative Staphylococcus haemolyticus assessed as susceptible isolates after 24 hrs by broth microdilution method
[14] = system: Staphylococcus hominis; assay: Antimicrobial activity against methicillin-susceptible coagulase-negative Staphylococcus hominis assessed as susceptible isolates after 24 hrs by broth microdilution method
[15] = system: Staphylococcus simulans; assay: Bactericidal activity against methicillin-susceptible coagulase-negative Staphylococcus simulans after 24 hrs by plate counting method; procedure, shortened: as §2
[16] = system: Staphylococcus hominis; assay: Antimicrobial activity against methicillin-resistant coagulase-negative Staphylococcus hominis assessed as susceptible isolates after 24 hrs by broth microdilution method
[17] = system: Staphylococcus hominis; assay: Antimicrobial activity against methicillin-resistant coagulase-negative Staphylococcus hominis after 24 hrs by broth microdilution method; procedure, shortened: as §1
[18] = system: Staphylococcus aureus; assay: Antimicrobial activity against methicillin-resistant Staphylococcus aureus after 24 hrs by broth microdilution method; procedure, shortened: as §1
[19] = system: Staphylococcus hominis; assay: Antimicrobial activity against methicillin-susceptible coagulase-negative Staphylococcus hominis assessed as resistant isolates after 24 hrs by broth microdilution method
[20] = system: Staphylococcus aureus; assay: Antimicrobial activity against methicillin-susceptible Staphylococcus aureus assessed as susceptible isolates after 24 hrs by broth microdilution method
[21] = system: Staphylococcus epidermidis; assay: Antimicrobial activity against methicillin-susceptible coagulase-negative Staphylococcus epidermidis assessed as susceptible isolates after 24 hrs by broth microdilution method
[22] = system: Staphylococcus haemolyticus; assay: Antimicrobial activity against methicillin-susceptible coagulase-negative Staphylococcus haemolyticus assessed as resistant isolates after 24 hrs by broth microdilution method
[23] = system: Staphylococcus haemolyticus; assay: Antimicrobial activity against methicillin-resistant coagulase-negative Staphylococcus haemolyticus after 24 hrs by broth microdilution method; procedure, shortened: as §1
[24] = system: Staphylococcus haemolyticus; assay: Bactericidal activity against methicillin-susceptible coagulase-negative Staphylococcus haemolyticus after 24 hrs by plate counting method; procedure, shortened: as §2
[25] = system: Mammaliicoccus sciuri; assay: Antimicrobial activity against methicillin-susceptible coagulase-negative Staphylococcus sciuri assessed as susceptible isolates after 24 hrs by broth microdilution method; procedure, shortened: as §3
[26] = system: Staphylococcus epidermidis; assay: Bactericidal activity against methicillin-resistant coagulase-negative Staphylococcus epidermidis after 24 hrs by plate counting method
[27] = system: Staphylococcus hominis; assay: Bactericidal activity against methicillin-susceptible coagulase-negative Staphylococcus hominis after 24 hrs by plate counting method; procedure, shortened: as §2
[28] = system: Staphylococcus haemolyticus; assay: Bactericidal activity against methicillin-resistant coagulase-negative Staphylococcus haemolyticus after 24 hrs by plate counting method
[29] = system: Staphylococcus epidermidis; assay: Antimicrobial activity against methicillin-susceptible coagulase-negative Staphylococcus epidermidis assessed as resistant isolates after 24 hrs by broth microdilution method
[30] = system: Mammaliicoccus sciuri; assay: Bactericidal activity against methicillin-resistant coagulase-negative Staphylococcus sciuri after 24 hrs by plate counting method; procedure, shortened: as §2
[31] = system: Mammaliicoccus sciuri; assay: Bactericidal activity against methicillin-susceptible coagulase-negative Staphylococcus sciuri after 24 hrs by plate counting method; procedure, shortened: as §2
[32] = system: Staphylococcus haemolyticus; assay: Antimicrobial activity against methicillin-susceptible coagulase-negative Staphylococcus haemolyticus after 24 hrs by broth microdilution method; procedure, shortened: as §1
[33] = system: Staphylococcus simulans; assay: Antimicrobial activity against methicillin-resistant coagulase-negative Staphylococcus simulans after 24 hrs by broth microdilution method; procedure, shortened: as §1
[34] = system: Mammaliicoccus sciuri; assay: Antimicrobial activity against methicillin-susceptible coagulase-negative Staphylococcus sciuri assessed as resistant isolates after 24 hrs by broth microdilution method
[35] = system: Mammaliicoccus sciuri; assay: Antimicrobial activity against methicillin-susceptible coagulase-negative Staphylococcus sciuri after 24 hrs by broth microdilution method; procedure, shortened: as §1
[36] = system: Staphylococcus haemolyticus; assay: Antimicrobial activity against methicillin-resistant coagulase-negative Staphylococcus haemolyticus assessed as resistant isolates after 24 hrs by broth microdilution method
[37] = system: Staphylococcus epidermidis; assay: Bactericidal activity against methicillin-susceptible coagulase-negative Staphylococcus epidermidis after 24 hrs by plate counting method; procedure, shortened: as §2
[38] = system: Staphylococcus aureus; assay: Bactericidal activity against methicillin-susceptible Staphylococcus aureus after 24 hrs by plate counting method; procedure, shortened: as §2
[39] = system: Staphylococcus aureus; assay: Antimicrobial activity against methicillin-resistant Staphylococcus aureus assessed as resistant isolates after 24 hrs by broth microdilution method
[40] = system: Staphylococcus hominis; assay: Antimicrobial activity against methicillin-susceptible coagulase-negative Staphylococcus hominis after 24 hrs by broth microdilution method; procedure, shortened: as §1
[41] = system: Staphylococcus epidermidis; assay: Antimicrobial activity against methicillin-resistant coagulase-negative Staphylococcus epidermidis assessed as susceptible isolates after 24 hrs by broth microdilution method
[42] = system: Staphylococcus hominis; assay: Bactericidal activity against methicillin-resistant coagulase-negative Staphylococcus hominis after 24 hrs by plate counting method
[43] = system: Staphylococcus simulans; assay: Antimicrobial activity against methicillin-susceptible coagulase-negative Staphylococcus simulans after 24 hrs by broth microdilution method; procedure, shortened: as §1
[44] = system: Staphylococcus aureus; assay: Bactericidal activity against methicillin-resistant Staphylococcus aureus after 24 hrs by plate counting method
[45] = system: Staphylococcus aureus; assay: Antimicrobial activity against methicillin-resistant Staphylococcus aureus assessed as susceptible isolates after 24 hrs by broth microdilution method
[46] = Staphylococcus haemolyticus, 24 h
[47] = Staphylococcus epidermidis, 24 h

In the case of `Cc1onc(-c2ccccc2)c1C(=O)N[C@@H]1C(=O)N2[C@@H]1SC(C)(C)[C@@H]2C(=O)O` [OXACILLIN], the Activity [1] is reported as 96%, the Activity [2] is reported as 11% and the Activity [3] is reported as 74%. It also gave an Activity [4] of 74%, an MIC50 [5] of 64 µg/mL (≈ 159 µM) and an MIC90 [5] of 64 µg/mL (≈ 159 µM). For the same compound, the MBC90 [6] was 256 µg/mL (≈ 638 µM), the MBC ([6]; Staphylococcus simulans, 24 h) was 1 µg/mL (≈ 2.49 µM) and the MIC50 [7] was 64 µg/mL (≈ 159 µM). The MIC90 [7] was 64 µg/mL (≈ 159 µM), the MIC [8] was 0.125 µg/mL (≈ 0.311 µM) and the MIC50 [8] was 0.125 µg/mL (≈ 0.311 µM). It also gave an MIC90 [8] of 1 µg/mL (≈ 2.49 µM), an Activity [9] of 96% and an Activity [10] of 74%. The Activity [11] was 74%, the MIC [12] was 0.125 µg/mL (≈ 0.311 µM) and the MIC50 [12] was 0.125 µg/mL (≈ 0.311 µM). The MIC90 [12] was 0.5 µg/mL (≈ 1.25 µM), the Activity [13] was 26% and the Activity [14] was 96%. For the same compound, the MBC50 [15] was 2 µg/mL (≈ 4.98 µM), the MBC90 [15] was 8 µg/mL (≈ 19.9 µM) and the MBC ([15]; Staphylococcus simulans, 24 h) was 0.25 µg/mL (≈ 0.623 µM). It also gave an Activity [16] of 26%, an MIC50 [17] of 64 µg/mL (≈ 159 µM) and an MIC90 [17] of 64 µg/mL (≈ 159 µM). It also gave an MIC50 [18] of 64 µg/mL (≈ 159 µM), an MIC90 [18] of 64 µg/mL (≈ 159 µM) and an Activity [19] of 4%. It also gave an Activity [20] of 89%, an Activity [21] of 96% and an Activity [22] of 4%. The MIC50 [23] was 64 µg/mL (≈ 159 µM), the MIC90 [23] was 64 µg/mL (≈ 159 µM) and the MBC50 [24] was 2 µg/mL (≈ 4.98 µM). It also gave an MBC90 [24] of 8 µg/mL (≈ 19.9 µM), an MBC [24, 46] of 0.25 µg/mL (≈ 0.623 µM) and an Activity [25] of 96%. It also gave an MBC90 [26] of 256 µg/mL (≈ 638 µM), an MBC [26, 47] of 1 µg/mL (≈ 2.49 µM) and an MBC50 [27] of 2 µg/mL (≈ 4.98 µM). For the same compound, the MBC90 [27] was 8 µg/mL (≈ 19.9 µM), the MBC ([27]; Staphylococcus hominis, 24 h) was 0.25 µg/mL (≈ 0.623 µM) and the MBC90 [28] was 256 µg/mL (≈ 638 µM). It also gave an MBC [28, 46] of 1 µg/mL (≈ 2.49 µM), an Activity [29] of 4% and an MBC90 [30] of 256 µg/mL (≈ 638 µM). For the same compound, the MBC ([30]; Mammaliicoccus sciuri, 24 h) was 1 µg/mL (≈ 2.49 µM), the MBC50 [31] was 2 µg/mL (≈ 4.98 µM) and the MBC90 [31] was 8 µg/mL (≈ 19.9 µM). The MBC ([31]; Mammaliicoccus sciuri, 24 h) was 0.25 µg/mL (≈ 0.623 µM), the MIC [32] was 0.125 µg/mL (≈ 0.311 µM) and the MIC50 [32] was 0.125 µg/mL (≈ 0.311 µM). It also gave an MIC90 [32] of 0.5 µg/mL (≈ 1.25 µM), an MIC50 [33] of 64 µg/mL (≈ 159 µM) and an MIC90 [33] of 64 µg/mL (≈ 159 µM). The Activity [34] was 4%, the MIC [35] was 0.125 µg/mL (≈ 0.311 µM) and the MIC50 [35] was 0.125 µg/mL (≈ 0.311 µM). It also gave an MIC90 [35] of 0.5 µg/mL (≈ 1.25 µM), an Activity [36] of 74% and an MBC50 [37] of 2 µg/mL (≈ 4.98 µM). It also gave an MBC90 [37] of 8 µg/mL (≈ 19.9 µM), an MBC [37, 47] of 0.25 µg/mL (≈ 0.623 µM) and an MBC50 [38] of 16 µg/mL (≈ 39.9 µM). The MBC90 [38] was 64 µg/mL (≈ 159 µM), the MBC ([38]; Staphylococcus aureus, 24 h) was 1 µg/mL (≈ 2.49 µM) and the Activity [39] was 100%. It also gave an MIC [40] of 0.125 µg/mL (≈ 0.311 µM), an MIC50 [40] of 0.125 µg/mL (≈ 0.311 µM) and an MIC90 [40] of 0.5 µg/mL (≈ 1.25 µM). For the same compound, the Activity [41] was 26%, the MBC90 [42] was 256 µg/mL (≈ 638 µM) and the MBC ([42]; Staphylococcus hominis, 24 h) was 1 µg/mL (≈ 2.49 µM). The MIC [43] was 0.125 µg/mL (≈ 0.311 µM), the MIC50 [43] was 0.125 µg/mL (≈ 0.311 µM) and the MIC90 [43] was 0.5 µg/mL (≈ 1.25 µM). The MBC50 [44] was 256 µg/mL (≈ 638 µM), the MBC90 [44] was 512 µg/mL (≈ 1280 µM) and the MBC ([44]; Staphylococcus aureus, 24 h) was 256 µg/mL (≈ 638 µM). For the same compound, the Activity [45] was 0%.
